The target of experiment [1] is T1, Muscarinic acetylcholine receptor M1 (Rattus norvegicus, UniProt P08482).
T1 sequence (P08482 whole entry): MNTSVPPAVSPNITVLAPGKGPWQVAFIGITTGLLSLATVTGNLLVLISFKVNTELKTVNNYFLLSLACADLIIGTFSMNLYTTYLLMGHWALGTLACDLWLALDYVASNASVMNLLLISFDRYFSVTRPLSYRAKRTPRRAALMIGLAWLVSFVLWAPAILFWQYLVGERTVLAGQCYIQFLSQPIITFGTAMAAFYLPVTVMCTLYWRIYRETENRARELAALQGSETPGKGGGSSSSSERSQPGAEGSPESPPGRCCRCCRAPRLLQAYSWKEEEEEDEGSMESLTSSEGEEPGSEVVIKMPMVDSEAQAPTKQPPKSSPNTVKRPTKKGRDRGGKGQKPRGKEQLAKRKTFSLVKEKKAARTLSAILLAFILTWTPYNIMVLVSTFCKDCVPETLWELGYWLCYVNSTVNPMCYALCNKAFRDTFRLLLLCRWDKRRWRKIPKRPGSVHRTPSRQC
Put plainly: Displacement of [3H]pirenzepine from rat cortex membrane expressing muscarinic M1 receptor. Put shortly:
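M1 binding: male Wistar rat cerebral cortex membranes were resuspended in 8.3 mM Tris-HCl with 1.25 mM MnCl2, pH 7.4. Membranes (250 μg protein) were incubated with about 1.0 nM [3H]pirenzepine for 60 min at 25 °C. Atropine 10 μM defined nonspecific binding. Bound radioactivity was collected by filtration and counted by scintillation. IC50 came from logit-log analysis, converted by Cheng-Prusoff to Ki; single experiment in triplicate.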
On the technique in general: In a radioligand displacement assay an active substance lowers the binding of a labelled ligand.

Experiment [2] is described as follows: Minimum dose required for subcutaneous administration to improve scopolamine-induced impairment of passive avoidance task in mouse(anti-amnesic effect).
Experiment [3] addresses T2, Muscarinic acetylcholine receptor M1 (Rattus norvegicus) (UniProt P08482).
T2 sequence (whole entry): T1 sequence (P08482 whole entry)
Put plainly: Compound was tested for percent inhibition against displacement of [3H]pirenzepine from rat cortex membrane expressing muscarinic M1 receptor at 10^-6 M.

The subject of experiment [4] is Mus musculus. The experiment is described as follows: Dose sc producing more than 30 mg of saliva as a total amount was determined in vivo in mice. The class given is functional. An outline of the steps: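 Male ICR mice given test compound subcutaneously. Saliva collected at 15 and 45 min after dosing. ED30mg is the dose giving more than 30 mg total saliva. Start at 30 mg/kg, then lower each dose to one-third of the previous until the criterion fails. 3-6 mice per dose group.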

Experiment [5] concerns Mus musculus. Put plainly: Dose required to reduce the rectal temperature (hypothermia) by 2 degree Celsius was determined in vivo in mice. It counts as functional. Put shortly: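 Rectal temperature of male ICR mice was taken with a thermoprobe before and 30 min after sc dosing. Dosing started at 30 mg/kg and fell by thirds until a drop over 2 °C no longer occurred, giving ED Δ2°C. Each dose group had 3-6 mice.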

The target in experiment [6] is T3, Muscarinic acetylcholine receptor M2 (Rattus norvegicus, UniProt P10980).
T3 sequence (P10980 whole entry): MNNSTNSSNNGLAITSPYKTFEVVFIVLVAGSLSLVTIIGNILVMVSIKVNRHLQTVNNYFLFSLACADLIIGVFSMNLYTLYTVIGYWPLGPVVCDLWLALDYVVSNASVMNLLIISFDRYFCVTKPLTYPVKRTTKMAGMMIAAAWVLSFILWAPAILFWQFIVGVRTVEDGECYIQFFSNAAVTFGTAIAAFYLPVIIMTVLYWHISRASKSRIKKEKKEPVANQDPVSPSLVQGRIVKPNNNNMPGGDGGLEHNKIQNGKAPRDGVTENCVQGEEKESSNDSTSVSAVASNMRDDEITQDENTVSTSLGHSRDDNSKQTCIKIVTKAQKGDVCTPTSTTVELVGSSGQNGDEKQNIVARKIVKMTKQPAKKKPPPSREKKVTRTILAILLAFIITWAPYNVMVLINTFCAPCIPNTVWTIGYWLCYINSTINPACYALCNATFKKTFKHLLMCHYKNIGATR
The experiment is described as follows: Compound tested in vitro for displacement of [3H]quinuclidinyl benzilate from rat cerebellum membrane expressing muscarinic M2 receptor. It counts as tissue-based. Put shortly: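 Male Wistar rat cerebellum homogenised in 0.32 M sucrose, spun at 900g then 11500g (4 °C), pellet washed in 5 mM Tris-HCl pH 7.4, stored -80 °C. Incubation in 50 mM Na+/K+ phosphate pH 7.4 with 0.06 nM [3H]QNB and 150 μg protein, 60 min at 25 °C. Nonspecific binding with 10 μM atropine. Filtration, scintillation counting. Triplicate, single experiment. Logit-log IC50 converted to Ki by Cheng-Prusoff.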

For experiment [7], the system named is Rattus norvegicus. Put plainly: Increase in blood pressure of pithed rats after intravenous administration at 0.1 mg/kg. The class given is functional. Put shortly: (§1)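 Male Wistar rats (ca. 200–300 g) were ether-anesthetized, tracheally catheterized, pithed with a steel rod and ventilated with room air. Drugs were given iv via the left femoral vein. Arterial pressure was recorded from the left common carotid artery, with body temperature held at 37 °C.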

For experiment [8], the system named is Muscarinic acetylcholine receptors M1 & M2 (Rattus norvegicus). The experiment is described as follows: The ratio of Ki for M2 receptor to the Ki for M1 receptor was determined.
Experiment [9] relates to Mus musculus. The experiment is described as follows: Dose producing more than 30 mg of saliva as a total amount was determined in vivo in mice. It counts as functional. An outline of the steps: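 Male ICR mice were dosed sc, and saliva was collected at 15 and 45 min after dosing. ED30mg is the dose giving more than 30 mg total saliva. Dosing started at 30 mg/kg and fell stepwise by thirds. Each dose group had 3-6 mice.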

Experiment [10] has as its target T4, Muscarinic acetylcholine receptor M2 (Mus musculus) (UniProt Q9ERZ4).
T4 sequence (whole entry): T3 sequence (P10980 whole entry) with V270G, R316K, K321R, A331T, V336A
The experiment is described as follows: In vivo muscarinic effect of […] hypothermia against central M2 receptor in mice at dose under 30 mg/kg sc (2 degree Celsius). The class given is functional, organism-based. On the set-up: dose 30 mg/kg. Put shortly:
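Male ICR mice given test compound subcutaneously. Rectal temperature taken by thermoprobe before dosing and 30 min after. ED for a 2 °C fall was found by starting at 30 mg/kg and lowering each dose to one-third of the previous until no drop over 2 °C was seen. 3-6 mice per dose group.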

For experiment [11], the system named is Rattus norvegicus. The experiment is described as follows: Increase in blood pressure of pithed rats after intravenous administration at 3 mg/kg. It counts as functional. Put shortly: as §1
Experiment [12] deals with T3, Muscarinic acetylcholine receptor M2. Put plainly: Tested against muscarinic M2 receptor by displacement of [3H]quinuclidinyl benzilate from rat cerebellum membrane. The class given is tissue-based. Put shortly: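 M2 binding: male Wistar rat cerebellum membranes (150 μg protein) were incubated with 0.06 nM [3H]QNB in 50 mM Na+/K+ phosphate, pH 7.4, for 60 min at 25 °C. Atropine 10 μM defined nonspecific binding. Bound radioactivity was collected by filtration and counted by scintillation. Ki came from logit-log IC50 with Cheng-Prusoff correction; single experiment in triplicate, with 95% confidence intervals.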

One may read the Ki as the equilibrium dissociation constant of an inhibitor or competing ligand from its target. Higher therefore signals weaker binding. As usually defined, the inhibition is the change of the read-out against control, counted positive when it falls. High values mean a response far below the control, low ones a response near the control.

Where a chain is given by its changes, count along the chain named.

`C=CCN1C(=O)OC2(CCN(C)CC2)C1=O` gave a Ki in [1] of 5.1 µM. In experiment [2], this compound showed an MED of more than 30 mg/kg.
Turning to `CN1CCC2(CC1)OC(=O)N(CC(N)=O)C2=O`, in [1], the Ki was more than 10 µM. Moreover, the MED in experiment [2] was more than 30 mg/kg. For the same compound, in [3], the inhibition was 36%.
In [1], `CN1CCC2(CC1)OC(=O)NC2=O` returned a Ki of more than 10 µM. The compound also displayed an MED in experiment [2] of more than 30 mg/kg. The compound further gave an inhibition in [3] of 0%.
On the same counts, the results for `CN1CCC2(CC1)OC(=O)N(CCN1CCOCC1)C2=O` are more than 10 µM, more than 30 mg/kg and 10%.
`CCN1C(=O)OC2(CCN(CCCC(=O)OC)CC2)C1=O` registered a Ki in experiment [1] of more than 10 µM. Also, the MED in experiment [2] is 30 mg/kg. Moreover, the inhibition in [3] came out at 0%.
Consider `CCN1C(=O)OC2(CCN(Cc3ccccc3)CC2)C1=O`, for which the inhibitory constant (Ki) in [1] is more than 10 µM. The inhibition in experiment [3] was determined as 2%.
As to `CCN1C(=O)OC2(CCN(CC#CCOC(=O)Nc3cccc(Cl)c3)CC2)C1=O`, in experiment [1], the Ki is more than 10 µM. The same compound showed an MED in experiment [2] of more than 30 mg/kg. In [3], the inhibition turned out to be 0%.
In turn, `CN1CCC2(CC1)OC(=O)N(C(C)(C)C)C2=O` gave an inhibition constant (Ki) in experiment [1] of 1.5 µM.
For `Br.CCN1C(=O)CC2(CCN(C)CC2)C1=O`, the ED30 in experiment [4] amounted to 0.5 mg/kg. This compound yielded an ED delta in experiment [5] of 1 mg/kg. Besides, the Ki in experiment [1] is 0.46 µM; in [6], 0.97 µM. This compound came in with a BP in experiment [7] of 12 mmHg. Further, in [8], the M2/M1 Index is 2.1. The same compound displayed an MED in [2] of 0.1 mg/kg.
On to `CCN1C(=O)OC2(CCNCC2)C1=O.Cl`, for which the ED30 in experiment [9] is more than 30 mg/kg. Further, the ED delta in experiment [5] was more than 30 mg/kg. This compound also gave a Ki in experiment [1] of 7.8 µM. For the same compound, the MED in experiment [2] was determined as 0.3 mg/kg.
Take `COC(=O)CCCN1C(=O)OC2(CCN(C)CC2)C1=O`: the affinity in experiment [1] corresponds to a Ki of 6.4 µM. Moreover, the MED in experiment [2] was more than 30 mg/kg.
In turn, `CN1CCC2(CC1)OC(=S)N(c1ccccc1)C2=O` gave a Ki in experiment [1] of 4 µM.
On to `COC(=O)CN1C(=O)OC2(CCN(C)CC2)C1=O`, for which the Ki in [1] is more than 10 µM. In experiment [3], this compound yielded an inhibition of 40%.
In turn, `CCN1C(=O)OC2(CCCN(C)C2)C1=O` (configuration not stated) had a Ki in experiment [1] of more than 10 µM. Besides, the MED in experiment [2] was more than 30 mg/kg.
In turn, `CN1CCC2(CC1)OC(=S)N(C(C)(C)C)C2=O.Cl` came in with an ED30 in experiment [4] of more than 30 mg/kg. The ED delta in experiment [10] came out at 30 mg/kg. Also, the Ki amounted to 0.21 µM in experiment [1] and 2.1 µM in experiment [6].
On to `CN1CCC2(CC1)OC(=O)N(c1cccc(Cl)c1)C2=O`, for which the Ki in experiment [1] was 12 µM. Besides, the MED in experiment [2] stood at 0.3 mg/kg.
For `CCN1C(=O)OC2(CCN(C)C2)C1=O` (configuration not stated), in experiment [1], the Ki is more than 10 µM. This compound came in with an MED in experiment [2] of more than 30 mg/kg.
Turning to `CCN1C(=O)C2(CCN(C)CC2)OC1=S`, the ED30 in experiment [4] worked out at 30 mg/kg. The ED delta in experiment [10] is 30 mg/kg. Also, the Ki worked out at 0.89 µM in [1] and 4.3 µM in experiment [6].
On to `CN1CCC2(CC1)OC(=S)NC2=O`, for which, in experiment [1], the Ki is more than 10 µM. The compound also returned an MED in experiment [2] of 30 mg/kg. In addition, the inhibition in experiment [3] turned out to be 0%.
For the compound `CCN1C(=O)OC2(CCN(C)CC2)C1=O.Cl`, the ED30 in [9] turned out to be 30 mg/kg. Besides, the ED delta in [5] is more than 30 mg/kg. The results for the Ki in experiment [1] and in [12] were 5 µM and 7.8 µM, respectively. This compound also displayed a BP in experiment [11] of 24 mmHg. Besides, the M2/M1 Index in [8] turned out to be 1.5. Moreover, the MED in experiment [2] turned out to be 0.3 mg/kg.
In experiment [1], `CN1CCC2(CC1)OC(=O)N(C)C2=O` came in with a Ki of 16 µM. Moreover, the MED in experiment [2] was more than 30 mg/kg.

The values above are taken from ChEMBL document CHEMBL1126758, “Synthesis and structure-activity studies of a series of spirooxazolidine-2,4-diones: 4-oxa analogues of the muscarinic agonist 2-ethyl-8-methyl-2,8-diazaspiro[4.5]decane-1,3-dione” (J Med Chem, 1993).
